Results published in the M2OR odorant receptor database.

What was measured:
Settings in all cases: stereoisomer not certain
[1] = biological target: T1, UniProt E9PVX1
T1 sequence (whole entry): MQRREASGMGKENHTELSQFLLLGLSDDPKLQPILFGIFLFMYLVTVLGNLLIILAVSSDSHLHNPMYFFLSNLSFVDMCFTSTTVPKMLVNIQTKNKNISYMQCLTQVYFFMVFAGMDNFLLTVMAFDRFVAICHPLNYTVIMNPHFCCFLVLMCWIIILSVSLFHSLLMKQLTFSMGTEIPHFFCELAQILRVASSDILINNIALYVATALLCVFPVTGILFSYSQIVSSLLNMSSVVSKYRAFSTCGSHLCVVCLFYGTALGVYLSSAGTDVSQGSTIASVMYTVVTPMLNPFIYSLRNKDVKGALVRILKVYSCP
Procedure, shortened: (§1)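 Each entry records the cell line, G-protein, co-transfected protein and tags used. Methods varied with the source, often transient luciferase assays in mammalian cell lines. A receptor–molecule pair is called responsive (active) if the original authors judged its signal statistically different from baseline and non-responsive (inactive) otherwise.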

[2] = biological target: T2, UniProt E9PZ66
T2 sequence (whole entry): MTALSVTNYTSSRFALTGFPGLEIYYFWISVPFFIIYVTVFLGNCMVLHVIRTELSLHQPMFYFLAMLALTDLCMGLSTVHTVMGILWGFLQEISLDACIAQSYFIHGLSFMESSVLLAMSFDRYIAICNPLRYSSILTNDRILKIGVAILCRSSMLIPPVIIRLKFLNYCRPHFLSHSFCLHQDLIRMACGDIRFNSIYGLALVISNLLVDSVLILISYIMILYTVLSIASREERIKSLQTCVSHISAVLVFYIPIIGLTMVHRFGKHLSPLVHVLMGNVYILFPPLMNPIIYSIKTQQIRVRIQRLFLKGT
Procedure, shortened: as §1

[3] = biological target: T3, UniProt E9Q4X7
T3 sequence (whole entry): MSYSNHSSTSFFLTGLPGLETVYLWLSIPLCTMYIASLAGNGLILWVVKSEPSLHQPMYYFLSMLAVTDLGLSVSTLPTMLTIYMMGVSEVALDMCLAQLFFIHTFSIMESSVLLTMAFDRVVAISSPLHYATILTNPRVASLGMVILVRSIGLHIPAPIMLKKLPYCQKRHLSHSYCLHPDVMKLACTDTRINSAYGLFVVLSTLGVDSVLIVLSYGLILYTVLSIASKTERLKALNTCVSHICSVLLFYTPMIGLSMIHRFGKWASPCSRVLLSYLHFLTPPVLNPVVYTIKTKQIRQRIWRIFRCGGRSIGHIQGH
Procedure, shortened: as §1

[4] = biological target: T4, UniProt E9Q546
T4 sequence (whole entry): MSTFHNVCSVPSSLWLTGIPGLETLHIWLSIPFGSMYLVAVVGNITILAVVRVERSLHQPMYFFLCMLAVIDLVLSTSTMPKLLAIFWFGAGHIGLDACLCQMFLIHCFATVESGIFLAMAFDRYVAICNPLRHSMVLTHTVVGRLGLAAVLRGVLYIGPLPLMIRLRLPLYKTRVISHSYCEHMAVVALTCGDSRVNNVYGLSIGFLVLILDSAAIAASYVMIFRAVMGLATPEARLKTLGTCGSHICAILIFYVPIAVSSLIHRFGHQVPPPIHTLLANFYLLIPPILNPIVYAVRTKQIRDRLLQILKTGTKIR
Procedure, shortened: as §1

[5] = biological target: T5, UniProt E9Q6Z7
T5 sequence (whole entry): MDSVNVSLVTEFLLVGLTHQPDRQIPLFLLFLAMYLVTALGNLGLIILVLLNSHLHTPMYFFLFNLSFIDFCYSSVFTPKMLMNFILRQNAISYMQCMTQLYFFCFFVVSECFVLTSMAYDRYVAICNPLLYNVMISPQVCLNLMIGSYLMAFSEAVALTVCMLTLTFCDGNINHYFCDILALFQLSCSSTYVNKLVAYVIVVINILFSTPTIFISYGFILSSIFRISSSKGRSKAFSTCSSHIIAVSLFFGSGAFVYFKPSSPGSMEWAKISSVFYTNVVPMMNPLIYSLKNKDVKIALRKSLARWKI
Procedure, shortened: as §1

[6] = biological target: T6, UniProt L7MU75
T6 sequence (whole entry): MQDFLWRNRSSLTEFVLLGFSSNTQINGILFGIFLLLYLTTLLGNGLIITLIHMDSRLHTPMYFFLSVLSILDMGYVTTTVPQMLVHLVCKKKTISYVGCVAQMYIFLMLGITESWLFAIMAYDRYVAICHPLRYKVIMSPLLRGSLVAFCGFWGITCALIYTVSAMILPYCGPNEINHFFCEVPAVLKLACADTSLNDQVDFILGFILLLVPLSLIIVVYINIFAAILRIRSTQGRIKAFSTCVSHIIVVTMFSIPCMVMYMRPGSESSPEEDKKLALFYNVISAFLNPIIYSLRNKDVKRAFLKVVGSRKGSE
Procedure, shortened: as §1

[7] = biological target: T7, UniProt L7N210
T7 sequence (whole entry): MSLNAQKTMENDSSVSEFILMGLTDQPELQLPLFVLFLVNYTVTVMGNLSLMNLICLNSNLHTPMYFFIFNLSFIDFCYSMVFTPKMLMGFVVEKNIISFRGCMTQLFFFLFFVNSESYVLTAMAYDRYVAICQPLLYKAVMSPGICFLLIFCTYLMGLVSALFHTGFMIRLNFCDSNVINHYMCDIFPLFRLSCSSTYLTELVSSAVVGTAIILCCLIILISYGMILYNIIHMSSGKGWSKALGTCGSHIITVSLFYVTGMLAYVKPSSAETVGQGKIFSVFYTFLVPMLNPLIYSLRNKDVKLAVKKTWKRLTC
Procedure, shortened: as §1

[8] = biological target: T8, UniProt Q3KPB0
T8 sequence (whole entry): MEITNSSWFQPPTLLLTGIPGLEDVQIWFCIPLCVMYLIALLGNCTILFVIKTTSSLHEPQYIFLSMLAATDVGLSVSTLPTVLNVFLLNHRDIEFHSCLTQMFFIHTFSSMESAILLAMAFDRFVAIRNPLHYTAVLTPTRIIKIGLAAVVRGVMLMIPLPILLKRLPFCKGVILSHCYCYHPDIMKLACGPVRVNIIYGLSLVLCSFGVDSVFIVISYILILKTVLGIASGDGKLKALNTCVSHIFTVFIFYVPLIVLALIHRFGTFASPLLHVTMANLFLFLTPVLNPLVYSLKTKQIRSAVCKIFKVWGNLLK
Procedure, shortened: as §1

[9] = biological target: T9, UniProt Q3U0P3
T9 sequence (whole entry): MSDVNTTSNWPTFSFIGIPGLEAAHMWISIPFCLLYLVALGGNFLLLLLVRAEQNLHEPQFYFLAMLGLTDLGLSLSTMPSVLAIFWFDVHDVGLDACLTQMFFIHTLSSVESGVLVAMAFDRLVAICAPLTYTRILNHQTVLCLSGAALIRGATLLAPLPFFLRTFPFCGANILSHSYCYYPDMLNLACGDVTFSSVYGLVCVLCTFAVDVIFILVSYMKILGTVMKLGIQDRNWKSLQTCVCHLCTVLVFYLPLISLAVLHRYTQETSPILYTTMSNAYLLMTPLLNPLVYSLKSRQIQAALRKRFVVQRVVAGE
Procedure, shortened: as §1

[10] = biological target: T10, UniProt Q7TQU8
T10 sequence (whole entry): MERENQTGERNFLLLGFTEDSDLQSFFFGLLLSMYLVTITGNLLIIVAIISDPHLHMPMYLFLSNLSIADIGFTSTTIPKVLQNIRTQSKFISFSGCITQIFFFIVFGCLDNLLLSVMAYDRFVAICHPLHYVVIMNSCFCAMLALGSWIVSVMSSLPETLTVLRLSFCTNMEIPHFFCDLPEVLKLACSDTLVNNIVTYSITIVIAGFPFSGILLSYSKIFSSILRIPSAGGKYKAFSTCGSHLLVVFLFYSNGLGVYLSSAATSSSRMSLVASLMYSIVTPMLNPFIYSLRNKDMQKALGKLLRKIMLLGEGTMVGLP
Procedure, shortened: as §1

[11] = biological target: T11, UniProt Q7TR79
T11 sequence (whole entry): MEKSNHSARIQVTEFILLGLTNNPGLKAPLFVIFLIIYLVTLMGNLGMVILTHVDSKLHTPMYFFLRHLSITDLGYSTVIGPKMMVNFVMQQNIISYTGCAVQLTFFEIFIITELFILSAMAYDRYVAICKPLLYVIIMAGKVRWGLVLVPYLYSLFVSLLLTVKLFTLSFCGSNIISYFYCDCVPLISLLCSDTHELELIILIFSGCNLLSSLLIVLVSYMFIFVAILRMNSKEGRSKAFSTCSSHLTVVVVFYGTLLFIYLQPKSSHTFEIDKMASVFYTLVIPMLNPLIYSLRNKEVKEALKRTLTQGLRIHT
Procedure, shortened: as §1

[12] = biological target: T12, UniProt E9Q9Z6
T12 sequence (whole entry): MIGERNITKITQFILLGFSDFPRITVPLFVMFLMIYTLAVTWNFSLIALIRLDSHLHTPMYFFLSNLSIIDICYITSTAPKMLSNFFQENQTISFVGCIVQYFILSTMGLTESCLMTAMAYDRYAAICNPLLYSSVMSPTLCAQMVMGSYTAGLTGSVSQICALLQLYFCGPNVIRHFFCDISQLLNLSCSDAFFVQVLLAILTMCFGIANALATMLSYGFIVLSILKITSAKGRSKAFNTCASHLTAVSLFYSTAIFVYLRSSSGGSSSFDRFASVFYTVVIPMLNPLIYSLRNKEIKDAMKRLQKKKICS
Procedure, shortened: as §1

[13] = biological target: UniProt E9PXN3
Procedure, shortened: as §1

[14] = biological target: UniProt Q7TRM0
Procedure, shortened: as §1

Chain of UniProt Q7TRM0 (Q7TRM0 as listed by the source): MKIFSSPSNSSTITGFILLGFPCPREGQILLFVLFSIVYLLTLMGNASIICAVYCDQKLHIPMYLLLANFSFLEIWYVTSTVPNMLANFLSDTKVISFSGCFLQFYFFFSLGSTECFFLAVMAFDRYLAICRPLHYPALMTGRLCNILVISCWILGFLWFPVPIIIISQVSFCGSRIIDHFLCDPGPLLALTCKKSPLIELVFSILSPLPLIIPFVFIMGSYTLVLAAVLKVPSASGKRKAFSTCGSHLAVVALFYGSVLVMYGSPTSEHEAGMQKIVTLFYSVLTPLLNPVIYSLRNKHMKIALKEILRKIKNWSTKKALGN
Chain of UniProt E9PXN3 (E9PXN3 as listed by the source): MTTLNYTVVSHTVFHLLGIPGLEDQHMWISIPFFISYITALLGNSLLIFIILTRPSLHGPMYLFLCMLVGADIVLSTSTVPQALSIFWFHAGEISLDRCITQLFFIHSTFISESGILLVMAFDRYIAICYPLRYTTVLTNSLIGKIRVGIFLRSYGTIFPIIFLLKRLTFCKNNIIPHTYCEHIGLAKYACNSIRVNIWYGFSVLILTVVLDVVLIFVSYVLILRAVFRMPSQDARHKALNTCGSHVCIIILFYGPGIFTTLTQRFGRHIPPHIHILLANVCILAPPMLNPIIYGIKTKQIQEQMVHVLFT

In the case of `O=CC=Cc1ccccc1`, the “odorant receptor agonist call” value [1] is reported as “inactive”, the “odorant receptor agonist call” value [2] is reported as “inactive” and the “odorant receptor agonist call” value [3] is reported as “inactive”. The “odorant receptor agonist call” value [4] was “inactive”, the “odorant receptor agonist call” value [5] was “inactive” and the “odorant receptor agonist call” value [6] was “inactive”. The “odorant receptor agonist call” value [7] was “inactive”, the “odorant receptor agonist call” value [8] was “inactive” and the “odorant receptor agonist call” value [9] was “inactive”. For the same molecule, the “odorant receptor agonist call” value [10] was “inactive” and the “odorant receptor agonist call” value [11] was “inactive”.

With `COc1ccc(C=O)cc1` the “odorant receptor agonist call” value [1] was “inactive”, the “odorant receptor agonist call” value [2] was “inactive” and the “odorant receptor agonist call” value [3] was “inactive”. The “odorant receptor agonist call” value [4] was “inactive”, the “odorant receptor agonist call” value [5] was “inactive” and the “odorant receptor agonist call” value [6] was “inactive”. The “odorant receptor agonist call” value [7] was “active”, the “odorant receptor agonist call” value [8] was “inactive” and the “odorant receptor agonist call” value [9] was “inactive”. For the same molecule, the “odorant receptor agonist call” value [10] was “inactive” and the “odorant receptor agonist call” value [11] was “inactive”.

In the case of `Cc1c([N+](=O)[O-])c(C)c([N+](=O)[O-])c(C(C)(C)C)c1[N+](=O)[O-]`, the “odorant receptor agonist call” value [12] is reported as “active”.

In the case of `O=C(O)CCCCCCCBr`, the “odorant receptor agonist call” value [13] is reported as “inactive” and the “odorant receptor agonist call” value [14] is reported as “inactive”.
